Sampled rows, rich in hits. Any-hit rate of the full collection: about 0.63%.
TRPML3 ag: human mucolipin-3 channel agonism | 220,000 tested, 0.29% active | activation, % at 3 µM | HEK293 TRPML3-YFP, Fluo-8 calcium fluorescence; 100% = the carbachol control signal | AID 1448 | Q8TDD5;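 active = activation above its plate's cutoff, the mean activation of the plate's test wells plus 3 SD, cut at about 12% in these data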;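 note: 0% = DMSO only wells and 100% = carbachol wells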
Target sequence (Q8TDD5 whole entry, looked up): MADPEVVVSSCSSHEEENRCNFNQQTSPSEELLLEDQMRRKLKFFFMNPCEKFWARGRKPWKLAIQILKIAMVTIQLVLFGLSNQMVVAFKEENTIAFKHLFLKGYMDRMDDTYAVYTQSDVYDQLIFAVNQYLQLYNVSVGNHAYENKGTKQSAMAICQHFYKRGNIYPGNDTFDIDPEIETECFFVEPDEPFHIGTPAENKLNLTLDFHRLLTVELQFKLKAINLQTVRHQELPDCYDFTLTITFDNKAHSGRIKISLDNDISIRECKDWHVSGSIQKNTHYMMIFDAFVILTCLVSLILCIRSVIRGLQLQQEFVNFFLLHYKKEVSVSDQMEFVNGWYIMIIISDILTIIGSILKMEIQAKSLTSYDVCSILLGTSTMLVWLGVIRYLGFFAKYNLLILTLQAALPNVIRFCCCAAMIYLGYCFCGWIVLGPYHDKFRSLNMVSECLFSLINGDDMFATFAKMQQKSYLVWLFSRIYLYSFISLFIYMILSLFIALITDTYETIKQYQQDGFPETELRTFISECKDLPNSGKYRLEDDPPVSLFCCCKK
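Material: HEK293 cells stably carrying human TRPML3-YFP; compound dosing: single dose, 3 µM final nominal compound, 0.3% DMSO final; incubation: 1-h 37 °C dye load, 5-s basal, 120-s post-compound reads; technique: Fluo-8 intracellular calcium fluorescence, excitation 470-495 nm, emission 515-575 nm; read-out basis: percent activation from peak-to-basal fluorescence ratio, scaled between DMSO and carbachol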
zfTRPN1 agonist: activates the zebrafish TRPN1 channel; AID 1424; 220,000 tested, 0.18% active; HEK293 zebrafish TRPN1-YFP, Fluo-8 calcium fluorescence; 100% = response to 87 µM carbachol; activation, % at 3 µM;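 active = activation above its plate's cutoff, the mean activation of test wells on that plate plus 3 SD, cut at about 19% in these data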;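 note: 0% = DMSO alone and 100% = 87 µM carbachol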
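System: zebrafish TRPN1-YFP in HEK293 cells / Dosing: 3 µM single point / Timing: dye loading 1 h at 37 °C, then 30 min room temperature / Signal: Fluo-8 calcium fluorescence, excitation 470-495 nm, emission 515-575 nm / Read-out basis: percent activation from peak over basal fluorescence ratio, control-normalized / Control set: high carbachol 87 µM, low DMSO alone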
IDE act: boosts human insulin-degrading enzyme activity in HEK cells | activation, % at 5.96 µM | P14735 | FAbeta-B cleavage, fluorescence polarization; 0% vehicle, 100% cell-free pure enzyme wells | AID 493087 | 340,000 tested, 0.073% active;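 active = activation above the mean of all tested compounds plus 3 SD, set per screening campaign, cut at about 17% in these data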
IDE inh: inhibits human insulin-degrading enzyme in HEK cells; FAbetaB cleavage, fluorescence polarization; 320,000 tested, 0.41% active; AID 434962; inhibition, % at 5.59 µM; P14735;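 active = percent inhibition above the average of all tested compounds plus 3 SD, set per screening campaign, cut at about 16% in these data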;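 note: IDE supplied by intact live HEK cells; FP after avidin binding of uncleaved biotin substrate so inhibition keeps polarization high; 0% = DMSO wells and 100% = 60 µM reference IDE inhibitor Ii1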
The depositor's hits bear a star; . = no result given; + = active, no number.

SMILES	TRPML3 ag	zfTRPN1 agonist	IDE act	IDE inh
COc1cccc([C@@H]2CC=C(C(=O)O)[C@H](c3cccc(Cl)c3)N2S(=O)(=O)c2ccc(C)cc2)c1	.	.	-3.2	2.6
Cc1cc2ccccc2n1CCNC(=O)c1ccc(Br)o1	1.0	0.5	6.9	1.5
Cc1cc(CNC(=O)c2cc(COc3ccc(F)c(F)c3)on2)nn1C	.	.	2.8	-5.3
CCOc1cc(/C=C2/SC(=S)N(Cc3ccccc3)C2=O)ccc1O	.	.	-75.2	83.4*
Cc1ccc(S(=O)(=O)N(CC(=O)Nc2ccccc2C(=O)O)c2ccccc2C)cc1	-0.4	-0.7	5.2	3.1
C#CCOCCOCCOCCNc1nc(N2CCN(C(=O)CCCCCCCCCCNC(=O)[C@H](CCCCN)n3cc(C)nn3)CC2)nc(N2CCN(C(=O)CCCCCCCCCCNC(=O)[C@@H]([C@H](C)O)n3cc(C)nn3)CC2)n1	.	.	21.5*	5.9
Cc1ccc(C)c(C(=O)N(Cc2nc(-c3ccc(Cl)cc3)no2)C(C)C)c1	28.1*	1.2	3.7	-0.1
O=C(N/N=C/c1ccc([N+](=O)[O-])cc1)c1cc2ccccc2o1	1.2	1.4	4.6	-3.0
COc1cc(CCC(=O)N2CCN(c3ncccn3)CC2)cc(OC)c1OC	-0.4	-1.1	.	-10.4
C=C(C)COc1ccc(-c2[nH]ncc2Oc2ccc(OC)cc2)c(O)c1	0.4	0.0	20.7*	2.4
CC(OC(=O)c1ccc(Cl)nc1)C(=O)NC1(C#N)CCCCC1 (configuration not stated)	.	.	17.9*	2.2
Cc1cc(C)c(S(=O)(=O)N2CCCCC2)c(C)c1N(C)S(=O)(=O)c1ccccc1	55.4*	1.0	0.2	-1.4
CCOc1ccc2[nH]c3c(N4CCC5(CC4)OCCO5)ncnc3c2c1	0.1	0.7	.	7.8
O=C(CNC(=O)c1ccc(S(=O)(=O)N2CCCC2)cc1)N/N=C/c1c(Cl)cccc1Cl	0.6	-1.7	-5.0	18.2*
COc1cc(/C=C2/SC(=S)N(Cc3ccccc3)C2=O)cc(Cl)c1O	.	.	-118.0	86.5*
CC(=O)Oc1ccc2c(c1)Oc1cc(OC(C)=O)ccc1C21OC(=O)c2ccccc21	506.3*	+	42.2*	-17.7
CCC(C)(C)n1nnnc1C(c1ccc2ncccc2c1)N1CCN(c2ccc(O)cc2)CC1 (configuration not stated)	0.8	1.0	2.2	1.4
CCc1nc2c(c(=O)c3ccccc3n2C)c(=O)n1C1CCCCCC1	17.6*	19.1*	6.2	-3.3
COc1cccc(CNC(=O)COC(=O)c2ccc(Cl)s2)c1	.	.	-5.6	0.0
CN(C)c1ccc(NC(=O)Nc2ccc3snnc3c2)cc1	6.4	19.0*	-2.2	4.2
Cc1ccccc1C(=O)N1CCC(C(=O)NCCc2ccc(S(N)(=O)=O)cc2)CC1	.	.	0.4	-4.1
COc1ccc(C(C[N+](=O)[O-])C2(c3ccc(OC)c(OC)c3)C(=O)c3ccccc3C2=O)cc1 (configuration not stated)	3.0	0.4	-9.2	16.3*
Cc1ccc(S(=O)(=O)/C(C#N)=C/c2c(N3CCC(C(N)=O)CC3)nc3ccccn3c2=O)cc1	1.0	-0.3	1.1	-5.4
O=C(N/N=C\c1c(O)ccc2ccccc12)c1cncc(Br)c1	.	.	47.4*	10.9
CCN(CC)c1ccc2c(-c3ccc(S(=O)(=O)O)cc3S(=O)(=O)[O-])c3ccc(=[N+](CC)CC)cc-3oc2c1	.	.	27.4*	-55.8
SMILES	TRPML3 ag	zfTRPN1 agonist	IDE act	IDE inh
CCCCN1/C(=C/c2ccc3ccccc3[n+]2CC)Sc2ccccc21	21.0*	52.5*	.	.
Cc1ccc2c(c1)c1c(n2CC(O)CNC2CCCC2)CCCC1 (configuration not stated)	1.2	1.1	17.6*	5.1
FC(F)(F)c1cc(CCN2CCNC[C@@H]2CC2CCCCC2)cc(C(F)(F)F)c1	.	.	22.9*	-3.5
O=[N+]([O-])c1ccc(Sc2cccc[n+]2[O-])c2nonc12	14.4*	34.8*	-38.2	.
Cc1ccc(S(=O)(=O)Nc2ccc(NC(=O)c3c(F)c(F)c(F)c(F)c3F)cc2)cc1	5.1	26.5*	5.0	-0.2
COc1ccc(-c2n(CC(=O)OC3CC(C)CCC3C(C)C)c3ccccc3[n+]2C)cc1 (configuration not stated)	0.2	-0.7	3.6	.
O=C(NCc1ccccc1)c1ccc(NC(=O)C2CCCCC2)cc1	.	.	0.8	.
Cc1ccccc1N=Nc1ccc(O)c2ncccc12	0.9	1.1	7.2	6.9
C#CCOCCOCCOCCNc1nc(N2CCN(C(=O)CCCCCCCCCCNC(=O)[C@@H](CCSC)n3cc(CCO)nn3)CC2)nc(N2CCN(C(=O)CCCCCCCCCCNC(=O)[C@@H]([C@H](C)O)n3cc(C)nn3)CC2)n1	.	.	10.4	4.6
O=C(c1cccc(S(=O)(=O)Nc2cccc(C(F)(F)F)c2)c1)N1CCCCC1	-0.3	0.2	0.6	-1.1
CCSc1nnc(-c2sc3nnc(-c4ccccc4)c(-c4ccccc4)c3c2N)o1	1.4	4.7	-72.5	21.2*
O=C(CS)Nc1ccc2ccccc2c1	0.0	1.9	-13.1	17.3*
O=[N+]([O-])c1cc(S(=O)(=O)N2CCCCCC2)ccc1Cl	22.3*	-2.7	-1.4	.
COc1ccc(Cn2c(C3CCCCC3)nc3c(c(=O)c4ccccc4n3C)c2=O)cc1	-0.3	0.0	.	0.5
O=C(O)c1cc(Cl)ccc1-c1ccc(/C=C/c2cc(C(F)(F)F)[nH]c(=O)n2)o1	13.0*	29.1*	-2.0	12.8
O=C(O)CC12CC3CC(C1)CC(n1ncc(NCc4ccc5c(c4)OCO5)c(Cl)c1=O)(C3)C2	2.0	0.8	.	6.7
O=C(NC(c1cccnc1)C(F)(F)F)c1cc(COc2ccc3c(c2)CCCC3)on1 (configuration not stated)	.	.	-2.4	3.1
O=C(N/N=C/c1c(O)n(-c2ccc(Cl)cn2)c(=O)c2ccccc12)C1CC1	1.0	-0.1	2.3	1.2
Cc1ccc([N+](=O)[O-])cc1S(=O)(=O)Nc1cccc(S(=O)(=O)Nc2ccccc2C(=O)O)c1	.	.	4.0	1.9
COc1cc(OC)cc(C(=O)NCCCN2CCN(CCCNC(=O)c3cc(OC)cc(OC)c3)CC2)c1	0.0	-1.6	2.1	5.0
COc1ccc(NC(=O)CSc2ccc3nnc(-c4ccccn4)n3n2)c(OC)c1	.	.	4.3	0.6
CN(CCC1CCOCC1)C(=O)CC1C(=O)NCCN1Cc1c(F)cccc1Cl (configuration not stated)	.	.	2.6	5.5
CCC(CC)C(=O)Nc1nnc(SCC(=O)NC(C)(C)C)s1	-0.4	0.1	5.3	6.6
CCOc1cc(/C=C2\N=C(SC(C)C(N)=O)N(c3ccc(OC(F)F)cc3)C2=O)ccc1O (configuration not stated)	.	.	-100.2	108.1*
Cc1ccc(Cn2nnc(C(=O)Nc3cccc(C)c3C)c2N)cc1	17.2*	36.4*	-1.9	4.7
SMILES	TRPML3 ag	zfTRPN1 agonist	IDE act	IDE inh
CSc1ccc(/C=C2\C(=N)N3N=C(CC(=O)N4CCOCC4)SC3=NC2=O)cc1	.	.	4.3	-0.2
N#C/C(=C/c1ccc(N2CCOCC2)o1)C(=O)NC1CCCCC1	4.2	5.9	-36.3	9.5
Cc1ccc(OCc2ccc(C(=O)NCC3CCCO3)cc2)cc1C (configuration not stated)	.	.	-7.8	4.7
Cc1cccc(N2C(=O)c3cccc4cccc(c34)C2=O)c1	.	.	2.2	5.3
O=C(CCc1ccccc1)Nc1nc2nc(-c3ccccc3)cc(=O)n2[nH]1	-0.1	1.4	11.5	1.1
Cn1c(Cc2ccccc2)nnc1SCC(=O)c1ccc(Br)s1	37.7*	-0.3	3.5	12.3
Cc1c(C(=O)Nc2ccccc2)sc2nc(-c3ccccc3)cn12	1.5	6.1	-15.3	22.6*
c1ccc(-c2nnc(N3CCCC3)nc2-c2ccccc2)cc1	.	.	1.0	.

From PubChem BioAssay
